Laboratory results from ChEMBL document CHEMBL1140319, “The taming of capsaicin. Reversal of the vanilloid activity of N-acylvanillamines by aromatic iodination” (J Med Chem, 2005).

Tests used:
[1] = molecular target: T1, Transient receptor potential cation channel subfamily V member 1 (Homo sapiens, UniProt Q8NER1); experiment: Inhibition of 100 nM capsaicin effect on intracellular [Ca2+] concentration in HEK293 cells expressing human TRPV1; type: cell-based
Procedure, shortened: (§1)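 HEK293 cells stably overexpressing human TRPV1, grown in MEM with nonessential amino acids, 10% FCS and 0.2 mM glutamine. Plated on poly-L-lysine one day before use. Loaded 2 h at 25 °C with 4 μM Fluo-3 AM plus 0.04% Pluronic, then trypsinized into Tyrode pH 7.4 in a stirred cuvette. Compounds added 10 min before 100 nM capsaicin. IC50 from half-maximal inhibition.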

[2] = molecular target: T1, Transient receptor potential cation channel subfamily V member 1; experiment: Inhibition of 100 nM capsaicin effect on intracellular [Ca2+] concentration in HEK293 cells expressing human TRPV1; (weak agonist activity); type: functional, cell-based
Procedure, shortened: as §1, with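 “capsaicin. Fluorescence read at 25 °C (ex 488/em 540 nm).” for “capsaicin.”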

T1 sequence (Q8NER1 whole entry): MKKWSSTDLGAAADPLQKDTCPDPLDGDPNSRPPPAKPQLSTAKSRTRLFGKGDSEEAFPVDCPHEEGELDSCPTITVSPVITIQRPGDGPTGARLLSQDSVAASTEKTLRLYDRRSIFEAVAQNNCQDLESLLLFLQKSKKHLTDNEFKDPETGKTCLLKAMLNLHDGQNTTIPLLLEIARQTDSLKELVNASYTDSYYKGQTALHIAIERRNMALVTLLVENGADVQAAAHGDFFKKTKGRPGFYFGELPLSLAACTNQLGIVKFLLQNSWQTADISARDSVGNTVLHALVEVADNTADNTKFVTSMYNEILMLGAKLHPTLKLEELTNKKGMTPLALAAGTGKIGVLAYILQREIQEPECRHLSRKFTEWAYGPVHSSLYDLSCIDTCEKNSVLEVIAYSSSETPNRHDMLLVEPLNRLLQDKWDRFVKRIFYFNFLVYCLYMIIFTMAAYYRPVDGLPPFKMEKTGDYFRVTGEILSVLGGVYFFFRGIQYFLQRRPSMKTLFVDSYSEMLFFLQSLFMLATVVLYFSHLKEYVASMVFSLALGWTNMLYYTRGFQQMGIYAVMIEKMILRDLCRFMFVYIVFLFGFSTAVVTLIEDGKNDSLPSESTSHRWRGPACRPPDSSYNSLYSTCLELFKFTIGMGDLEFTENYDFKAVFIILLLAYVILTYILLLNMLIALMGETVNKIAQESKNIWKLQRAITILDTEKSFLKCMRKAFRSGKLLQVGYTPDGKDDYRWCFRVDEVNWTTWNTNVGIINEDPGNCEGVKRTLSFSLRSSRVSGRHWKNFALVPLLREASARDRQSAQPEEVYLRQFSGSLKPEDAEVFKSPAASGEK

Compound | IC50 [1] [nM] | IC50 [2] [nM]
CCCCCCCCC(=O)NCc1ccc(O)c(OC)c1NC(C)=O | 9540 | –
CCCCCCCCC(=O)NCc1cc(OC)c(O)c(-c2cc(CNC(=O)CCCCCCCC)cc(OC)c2O)c1 | – | > 20000
CCCCC/C=C/C/C=C/C/C=C/C/C=C/CCCC=O | 51 | –
CCCCCCCCC(=O)NCc1cc(I)c(O)c(OC)c1 | 126 | –
CCCCCCCCC(=O)NCc1cc(Br)c(O)c(OC)c1 | 252 | –
C=C(C)[C@]12C[C@@H](C)[C@@]3(OCc4ccccc4)[C@@H](C=C(COC(=O)Cc4cc(I)c(O)c(OC)c4)C[C@]4(O)C(=O)C(C)=C[C@@H]34)[C@H]1OCO2 | 0.4 | –
CCCCCCCCC(=O)NCc1cc(OC)c(O)cc1I | 10 | –
CCCCCCCCC(=O)NCc1cc(Cl)c(O)c(OC)c1 | 631 | –
Oc1cc2c(cc1O)CN(C(=S)NCCc1ccc(Cl)cc1)CCC2 [CAPSAZEPINE] | 56.2 | –
CCCCCCCCC(=O)NCc1cc(OC)c(O)cc1Br | 16.1 | –
CCCCCCCCC(=O)NCc1cc(OC)c(O)cc1Cl | 50.3 | –
CCCCCCCCC(=O)NCc1ccc(O)c(OC)c1[N+](=O)[O-] | 11000 | –
